ChEMBL document CHEMBL4765236, “Insights into the Antimicrobial Activity and Cytotoxicity of Engineered α-Helical Peptide Amphiphiles” (J Med Chem, 2016)
Converted amounts (≈) assume the structure as drawn. The source made the active and inactive calls. The calls are words filed in the database; no cut-off is given here.

What was measured:
Salmonella paratyphi [1] = assay: Antibacterial activity against Salmonella paratyphi A CICC 20501 assessed as bacterial growth inhibition incubated for 18 to 24 hrs by microtiter broth dilution method; type: functional, Salmonella enterica subsp. enterica serovar Paratyphi A; details: Salmonella enterica, time 18-24 hrs
How it was run: (§1)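 Log-phase bacteria grown at 37 °C in MHB, diluted to 10^5 CFU/mL, mixed 1:1 with serial peptide dilutions (peptide diluted in 0.01% acetic acid, 0.2% BSA); 37 °C for 18-24 h. MIC read by OD492 as lowest concentration giving no growth; mean of 3-5 independent experiments.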

Escherichia coli [2] = assay: Antibacterial activity against Escherichia coli O157:H7 CICC 21530 assessed as bacterial growth inhibition incubated for 18 to 24 hrs by microtiter broth dilution method; type: functional; details: time 18-24 hrs; how it was run: as §1
[3] = tested on: Salmonella enterica subsp. enterica serovar Paratyphi B; assay: Antibacterial activity against Salmonella paratyphi B CICC 21495 assessed as bacterial growth inhibition incubated for 18 to 24 hrs by microtiter broth dilution method; type: functional; details: time 18-24 hrs; how it was run: as §1
Vibrio parahaemolyticus = assay: Antibacterial activity against Vibrio parahaemolyticus CICC 21617 assessed as bacterial growth inhibition incubated for 18 to 24 hrs by broth dilution method; type: functional; details: time 18-24 hrs
How it was run: (§2)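 Log-phase cells (grown overnight at 37 °C, subcultured in MHB) diluted to 10^5 CFU/mL in MHB and mixed 1:1 with serial peptide dilutions prepared in 0.01% acetic acid/0.2% BSA. Incubated 37 °C for 18-24 h. MIC is the lowest concentration giving no growth by OD492. Reported as the average of 3-5 independent experiments.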

Staphylococcus aureus [4] = assay: Antibacterial activity against Staphylococcus aureus GIM 1.160 assessed as bacterial growth inhibition incubated for 18 to 24 hrs by microtiter broth dilution method; type: functional; details: time 18-24 hrs; how it was run: as §2
Salmonella enterica = assay: Antibacterial activity against Salmonella choleraesuis ATCC 13312 assessed as bacterial growth inhibition incubated for 18 to 24 hrs by broth dilution method; type: functional; details: time 18-24 hrs; how it was run: as §1
Salmonella typhimurium = assay: Antibacterial activity against Salmonella typhimurium CMCC 51005 assessed as bacterial growth inhibition incubated for 18 to 24 hrs by microtiter broth dilution method; type: functional, Salmonella enterica subsp. enterica serovar Typhimurium; details: Salmonella enterica, time 18-24 hrs; how it was run: as §2
Candida albicans = assay: Antifungal activity against Candida albicans ATCC 10231 assessed as fungal growth inhibition incubated for 18 to 24 hrs by microtiter broth dilution method; type: functional; details: time 18-24 hrs; how it was run: as §2
Micrococcus luteus = assay: Antibacterial activity against Micrococcus luteus CMCC 28001 assessed as bacterial growth inhibition incubated for 18 to 24 hrs by microtiter broth dilution method; type: functional; details: time 18-24 hrs; how it was run: as §2
Erythrocyte = assay: Hemolytic activity against human red blood cells assessed as concentration required to cause 10% hemoglobin release measured after 1 hr by microplate reader analysis; type: ADME, cell-based
How it was run: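 Fresh heparinized human RBCs washed three times in 10 mM PBS pH 7.4 and resuspended to about 1% (v/v) (5.4 × 10^8 cells/mL). Mixed 1:1 with peptide in PBS for 1 h at 37 °C, then centrifuged. Supernatant hemoglobin read at A540. PBS set as 0% and 0.1% Triton X-100 as 100% hemolysis. MHC is the concentration causing 10% hemolysis.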

Escherichia coli [5] = assay: Antibacterial activity against Escherichia coli ATCC 25922 assessed as bacterial growth inhibition incubated for 18 to 24 hrs by microtiter broth dilution method; type: functional; details: time 18-24 hrs; how it was run: as §2
Escherichia coli [6] = assay: Antibacterial activity against Escherichia coli ATCC 35150 assessed as bacterial growth inhibition incubated for 18 to 24 hrs by microtiter broth dilution method; type: functional; details: time 18-24 hrs; how it was run: as §2
Salmonella paratyphi [7] = assay: Antibacterial activity against Salmonella paratyphi C CICC 21512 assessed as bacterial growth inhibition incubated for 18 to 24 hrs by microtiter broth dilution method; type: functional; details: Salmonella enterica, time 18-24 hrs; how it was run: as §1
Staphylococcus aureus [8] = assay: Antibacterial activity against methicillin resistant Staphylococcus aureus ATCC 43300 assessed as bacterial growth inhibition incubated for 18 to 24 hrs by microtiter broth dilution method; type: functional; details: time 18-24 hrs; how it was run: as §1
Shigella flexneri = assay: Antibacterial activity against Shigella flexneri CMCC 51571 assessed as bacterial growth inhibition incubated for 18 to 24 hrs by microtiter broth dilution method; type: functional; details: time 18-24 hrs; how it was run: as §2
Bacillus pumilus = assay: Antibacterial activity against Bacillus pumilus CMCC 63202 assessed as bacterial growth inhibition incubated for 18 to 24 hrs by microtiter broth dilution method; type: functional; details: time 18-24 hrs; how it was run: as §2
Bacillus cereus = assay: Antibacterial activity against Bacillus cereus CMCC 63301 assessed as bacterial growth inhibition incubated for 18 to 24 hrs by microtiter broth dilution method; type: functional; details: time 18-24 hrs; how it was run: as §2
Salmonella enteritidis = assay: Antibacterial activity against Salmonella enteritidis CICC 21527 assessed as bacterial growth inhibition incubated for 18 to 24 hrs by microtiter broth dilution method; type: functional, Salmonella enterica subsp. enterica serovar Enteritidis; details: Salmonella enterica, time 18-24 hrs; how it was run: as §2
Pseudomonas fluorescens = assay: Antibacterial activity against Pseudomonas fluorescens CICC 21620 assessed as bacterial growth inhibition incubated for 18 to 24 hrs by microtiter broth dilution method; type: functional; details: time 18-24 hrs; how it was run: as §2
[9] = Hemolytic activity against human red blood cells assessed as hemoglobin release at 64 uM measured after 1 hr by microplate reader analysis relative to control; type: ADME, cell-based, Erythrocyte; details: read-out: Activity
How it was run: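 Fresh heparinized human RBCs washed in 10 mM PBS pH 7.4, ~1% (v/v) suspension mixed 1:1 with peptide in PBS, 1 h at 37 °C; after centrifugation, supernatant absorbance at 540 nm. Percent hemolysis relative to PBS (0%) and 0.1% Triton X-100 (100%).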

Cell membrane [10] = assay: Induction of inner membrane permeabilization in Escherichia coli O157:H7 CICC 21530 assessed as cytoplasmic beta-galactosidase release at 1 times MIC using ONPG as substrate by […]; type: subcellular
[11] = Therapeutic index, ratio of MHC10 for human RBC to geometric mean of peptide MIC for Escherichia coli O157:H7 CICC 21530; type: toxicity; details: human red blood cells (RBC), pooled result: one value given for 11 cell lines, strains, targets or settings, read-out: TI
How it was run: (§3)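 Therapeutic index = MHC (peptide concentration giving 10% hemolysis of human RBCs, 1 h, 37 °C, A540) divided by geometric mean of MICs from broth microdilution (10^5 CFU/mL in MHB, 37 °C, 18-24 h, OD492).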

RAW264.7 = assay: Cytotoxicity against mouse RAW264.7 cells assessed as increase in cell viability at 64 uM incubated for 24 hrs by MTT assay relative to control; type: cell-based; details: raw264.7, 24 h
How it was run: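 RAW264.7 macrophages were grown in DMEM with 10% FBS, 2 mM glutamine and penicillin/streptomycin at 37 °C in 5% CO2. Cells seeded at 1.0-2.0 × 10^4 per well and treated with peptide (final 0.25-64 µM) for 24 h at 37 °C. MTT at 0.5 mg/mL added for 4 h, formazan dissolved in DMSO, read at 570 nm.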

Cell membrane [12] = assay: Induction of cell membrane depolarization in Escherichia coli O157:H7 CICC 21530 assessed as increase in fluorescence intensity at 0.5 to 2 times MIC preincubated for 90 mins followed by KCl addition and measured after 15 to 30 mins by DiSC3-5 staining based fluorescence spectroscopic technique; type: subcellular; details: time 105-120 min
[13] = Therapeutic index, ratio of MHC10 for human RBC to geometric mean of peptide MIC for Staphylococcus aureus ATCC 29213; type: toxicity; details: human red blood cells (RBC), pooled result: one value given for 9 cell lines, strains, targets or settings, read-out: TI; how it was run: as §3

CN[C@H](CC(C)C)C(=O)N[C@H]1C(=O)N[C@@H](CC(N)=O)C(=O)N[C@H]2C(=O)N[C@H]3C(=O)N[C@H](C(=O)N[C@H](C(=O)O)c4cc(O)cc(O)c4-c4cc3ccc4O)[C@H](O)c3ccc(c(Cl)c3)Oc3cc2cc(c3O[C@@H]2O[C@H](CO)[C@@H](O)[C@H](O)[C@H]2O[C@H]2C[C@](C)(N)[C@H](O)[C@H](C)O2)Oc2ccc(cc2Cl)[C@H]1O [VANCOMYCIN]
MIC (Salmonella paratyphi [1]): > 88.3 µM | MIC (Escherichia coli [2]): > 88.3 µM | MIC [3]: 88.3 µM (≈ 128 µg/mL) | MIC (Vibrio parahaemolyticus): 88.3 µM (≈ 128 µg/mL) | MIC (Staphylococcus aureus [4]): 1.38 µM (≈ 2 µg/mL) | MIC (Salmonella enterica): > 88.3 µM | MIC (Salmonella typhimurium): > 88.3 µM | MIC (Candida albicans): > 88.3 µM | MIC (Micrococcus luteus): 0.69 µM (≈ 1 µg/mL) | MHC10 (Erythrocyte): > 88.32 µM | MIC (Escherichia coli [5]): 88.3 µM (≈ 128 µg/mL) | MIC (Escherichia coli [6]): > 88.3 µM | MIC (Salmonella paratyphi [7]): 88.3 µM (≈ 128 µg/mL) | MIC (Staphylococcus aureus [8]): 1.38 µM (≈ 2 µg/mL) | MIC (Shigella flexneri): 88.3 µM (≈ 128 µg/mL) | MIC (Bacillus pumilus): 0.35 µM (≈ 0.507 µg/mL) | MIC (Bacillus cereus): 0.17 µM (≈ 0.246 µg/mL) | MIC (Salmonella enteritidis): 44.2 µM (≈ 64 µg/mL) | MIC (Pseudomonas fluorescens): 0.35 µM (≈ 0.507 µg/mL)

CC[C@H](C)[C@H](NC(=O)CN)C(=O)NCC(=O)N[C@@H](C)C(=O)N[C@H](C(=O)N[C@@H](CC(C)C)C(=O)N[C@@H](CCCCN)C(=O)N[C@H](C(=O)N[C@@H](CC(C)C)C(=O)N[C@H](C(=O)N[C@H](C(=O)NCC(=O)N[C@@H](CC(C)C)C(=O)N1CCC[C@H]1C(=O)N[C@@H](C)C(=O)N[C@@H](CC(C)C)C(=O)N[C@H](C(=O)N[C@@H](CO)C(=O)N[C@@H](Cc1c[nH]c2ccccc12)C(=O)N[C@H](C(=O)N[C@@H](CCCCN)C(=O)N[C@@H](CCCNC(=N)N)C(=O)N[C@@H](CCCCN)C(=O)N[C@@H](CCCNC(=N)N)C(=O)N[C@@H](CCC(N)=O)C(=O)N[C@@H](CCC(N)=O)C(N)=O)[C@@H](C)CC)[C@@H](C)CC)[C@@H](C)O)[C@@H](C)O)C(C)C)C(C)C [MELITTIN]
MIC (Salmonella paratyphi [1]): 0.7 µM (≈ 1.99 µg/mL) | MIC [3]: 0.35 µM (≈ 0.996 µg/mL) | hemolysis at 1 h, 64 µM [9]: 63.7% | MIC (Vibrio parahaemolyticus): 1.41 µM (≈ 4.01 µg/mL) | Activity (Cell membrane [10]): Active | MIC (Salmonella enterica): 0.7 µM (≈ 1.99 µg/mL) | MIC (Candida albicans): 2.81 µM (≈ 8 µg/mL) | MIC (Micrococcus luteus): 0.7 µM (≈ 1.99 µg/mL) | selectivity ratio [11]: 0.44 | Activity (RAW264.7): 1.85% | Activity (Cell membrane [12]): Active | MHC10 (Erythrocyte): 0.35 µM | MIC (Salmonella paratyphi [7]): 0.7 µM (≈ 1.99 µg/mL) | MIC (Shigella flexneri): 0.7 µM (≈ 1.99 µg/mL) | selectivity ratio [13]: 0.43 | MIC (Bacillus pumilus): 0.35 µM (≈ 0.996 µg/mL) | MIC (Bacillus cereus): 1.41 µM (≈ 4.01 µg/mL) | MIC (Salmonella enteritidis): 1.41 µM (≈ 4.01 µg/mL) | MIC (Pseudomonas fluorescens): 1.41 µM (≈ 4.01 µg/mL)
